The source made the active and inactive calls. The calls are words filed in the database; no cut-off is given here.
How the values were obtained:
[1] = biological target: 5-hydroxytryptamine receptor 4 (Homo sapiens) (UniProt Q13639); test: Agonist activity at human 5-HT4R expressed in GloSensor-22F6 expressing 2B2 cells co-expressing Galpha-s assessed as increase in cAMP accumulation up to 60 mins by luminometry relative to control 5-HT; assay type: functional, cell-based
Method in brief: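 Cells carrying a cAMP luminescence biosensor were additionally transduced with Gαs and human 5-HT4R, then seeded at 25 x 10³ cells/well 24 h ahead. Ligands (up to 10 µM) were added with 1 mM final IBMX.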

[2] = biological target: 5-hydroxytryptamine receptor 4 (Homo sapiens) (UniProt Q13639); test: Partial agonist activity at Rluc-tagged human 5-HT4 receptor expressed in human SH-5YSY cells co-expressing RGFP-fused to Gbeta1 assessed as inhibition of serotonin-induced coupling by BRET assay; assay type: functional, cell-based
[3] = biological target: 5-hydroxytryptamine receptor 4 (Cavia porcellus, UniProt O70528); test: Displacement of [3H]GR113808 from serotonin 5-HT4 receptor in Dunkin-Hartley guinea pigs striatal nuclei membranes incubated for 30 mins by liquid scintillation counting
Chain of 5-hydroxytryptamine receptor 4 (O70528 whole entry): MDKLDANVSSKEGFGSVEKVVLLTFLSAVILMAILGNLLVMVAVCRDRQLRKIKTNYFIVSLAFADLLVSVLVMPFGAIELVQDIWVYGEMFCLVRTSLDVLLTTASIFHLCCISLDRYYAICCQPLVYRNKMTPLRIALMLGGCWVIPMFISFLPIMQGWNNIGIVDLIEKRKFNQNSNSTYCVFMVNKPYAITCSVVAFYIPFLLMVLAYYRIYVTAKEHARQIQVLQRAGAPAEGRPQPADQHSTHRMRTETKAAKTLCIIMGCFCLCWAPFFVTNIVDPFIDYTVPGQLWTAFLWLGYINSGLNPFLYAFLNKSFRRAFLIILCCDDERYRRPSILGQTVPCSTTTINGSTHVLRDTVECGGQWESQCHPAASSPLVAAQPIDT

Chain of 5-hydroxytryptamine receptor 4 (Homo sapiens) (Q13639 whole entry, the tested form may be a part): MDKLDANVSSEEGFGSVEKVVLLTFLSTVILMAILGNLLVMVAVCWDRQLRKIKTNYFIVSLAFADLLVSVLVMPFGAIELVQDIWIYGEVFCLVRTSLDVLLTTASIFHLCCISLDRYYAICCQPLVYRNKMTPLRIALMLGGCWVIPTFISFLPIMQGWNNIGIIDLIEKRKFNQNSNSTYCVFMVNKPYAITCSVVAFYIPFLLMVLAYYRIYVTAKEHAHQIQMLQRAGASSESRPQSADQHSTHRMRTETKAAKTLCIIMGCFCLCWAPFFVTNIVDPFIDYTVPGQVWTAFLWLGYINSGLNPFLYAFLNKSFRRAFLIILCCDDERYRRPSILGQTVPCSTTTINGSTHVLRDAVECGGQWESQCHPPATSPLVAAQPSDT

Row | SMILES | Ratio [1] | Activity [2] | Ki [3]
1 | COc1cc(N)c(Cl)cc1C(=O)OCCN1CCC(NC(=O)NCCOCCOCCNC(=O)NCC(=O)O)CC1 | 0.21 | Active | 61 nM
2 | COc1cc(N)c(Cl)cc1C(=O)OCCN1CCC(NC(=O)NCCOCCOCCNC(=O)NCC(=O)OCc2ccccc2)CC1 | 0.15 | Active | 4 nM
3 | COc1cc(N)c(Cl)cc1C(=O)OCCN1CCC(NC(=O)NCCOCCOCCNC(=O)NC2CCN(CCOC(=O)c3cc(Cl)c(N)cc3OC)CC2)CC1 | 0.28 | Active | 4 nM
4 | COc1cc(N)c(Cl)cc1C(=O)OCCN1CCCCC1 | – | Active | –
5 | COc1cc(N)c(Cl)cc1C(=O)N[C@H]1CCN(CCCOc2ccc(F)cc2)C[C@H]1OC | – | Active | –
6 | COc1cc(N)c(Cl)cc1C(=O)OCCN1CCC(NC(=O)NCCOCCOCCOCCOCCOCCOCCOCCOCCN=[N+]=[N-])CC1 | 0.18 | Active | 121 nM
7 | COc1cc(N)c(Cl)cc1C(=O)OCCN1CCC(NC(=O)NCCOCCOCCOCCOCCOCCOCCOCCOCCn2cc(CNC(=O)NCCCN(CCCCN(CCCNC(=O)NCc3cn(CCOCCOCCOCCOCCOCCOCCOCCOCCNC(=O)NC4CCN(CCOC(=O)c5cc(Cl)c(N)cc5OC)CC4)nn3)CCCNC(=O)NCc3cn(CCOCCOCCOCCOCCOCCOCCOCCOCCNC(=O)NC4CCN(CCOC(=O)c5cc(Cl)c(N)cc5OC)CC4)nn3)CCCNC(=O)NCc3cn(CCOCCOCCOCCOCCOCCOCCOCCOCCNC(=O)NC4CCN(CCOC(=O)c5cc(Cl)c(N)cc5OC)CC4)nn3)nn2)CC1 | 0.14 | Active | 4.5 nM
8 | COc1cc(N)c(Cl)cc1C(=O)OCCN1CCC(NC(=O)OC(C)(C)C)CC1 | 0.21 | Active | 30 nM
9 | CCCCNC(=O)NC1CCN(CCOC(=O)c2cc(Cl)c(N)cc2OC)CC1 | 0.24 | Active | 13 nM
10 | COc1cc(N)c(Cl)cc1C(=O)OCCN1CCC(NC(=O)NCCOCCOCCOCCOCCOCCOCCOCCOCCn2cc(CNC(=O)NCCCN(C)CCCNC(=O)NCc3cn(CCOCCOCCOCCOCCOCCOCCOCCOCCNC(=O)NC4CCN(CCOC(=O)c5cc(Cl)c(N)cc5OC)CC4)nn3)nn2)CC1 | 0.16 | Active | 9 nM
11 | COc1cc(N)c(Cl)cc1C(=O)OCCCN1CCCCC1 | 0.09 | Active | –

Reference: ChEMBL document CHEMBL4138046, “Multivalent ligands for the serotonin 5-HT4 receptor” (Medchemcomm, 2017)
